Screening data: PubChem BioAssay, several laboratories
BaF3 parental: parental Ba/F3 cell viability inhibition, counter-screen for JAK2V617F inhibitor project, murine pro-B, CellTiter-Glo luminescence. CellTiter-Glo ATP luminescence. inhibition, % at 5.6 µM. 220,000 compounds, 1.1% hits;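 active = inhibition above a per-campaign cutoff, the mean inhibition of all tested compounds plus 3 SD, cut at about 27% in these data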;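 also: 0% = DMSO wells and 100% = JAK Inhibitor I control wells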
b-catenin transl: modulators of beta-catenin nuclear translocation, primary screen, imaging, HeLa cells, immunofluorescence, high-content | nuclear translocation activity, % at 5 µM | 190,000 compounds, 0.3% hits | AID 1665, 2009;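 active = nuclear translocation activity above 50% at 5 µM, with a well cell count of 50 or more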;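 also: per-cell ratio of nuclear to cytoplasmic median beta-catenin stain intensity; plate controls were DMSO negative control for no effect and GSK-3 inhibitor IX positive control for full effect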
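System: Human HeLa cells, endogenous beta-catenin | Compound dosing: 5 µM primary, 0.02–20 µM confirmation | Timing: 24 h compound exposure at 37°C, 5% CO2 | Measured by: Fluorescence imaging of beta-catenin antibody stain plus DAPI | Read-out basis: % activation of per-cell nuclear versus cytoplasmic median beta-catenin signal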
Ba/F3 V617F tox: reduced viability of JAK2V617F-dependent Ba/F3 cells, primary screen, JAK2V617F inhibitor project, cell-based, Ba/F3 EpoR-JAK2V617F, luminescence; ATP luminescence; inhibition, % at 5.6 µM; 220,000 compounds, 1.1% hits; AID 1446, 2008;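 active = inhibition above the campaign mean plus 3 SD over all tested compounds, cut at about 24% in these data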;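 also: cytokine-independent growth of Ba/F3 cells driven by EpoR plus mutant JAK2; 0% = DMSO-treated cells and 100% = JAK inhibitor I control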
IEC-6 tox: cytotoxicity in IEC-6 intestinal epithelial cells, primary screen, cytotoxicity control for KLF5 inhibitor project, cell-based, luminescence | IEC-6 cytotoxicity, luminescence viability | AID 1825, 2009 | 290,000 compounds, 0.78% hits | inhibition, % at 5 µM;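 also: 0% = plate median of test compound wells and 100% = cytotoxic reference compound wells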
MT stabilizer: microtubule stabilizers in HeLa cells, primary screen, imaging, high-content imaging. HeLa tubulin immunostaining HCS, 24 h; share of cells brighter than vehicle mean+2SD. % tubulin-high responders, % at 10 µM. 200,000 compounds, 0.83% hits;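 active = plate Z-score above 3 for both tubulin-high and condensed-nucleus cell shares, with cell loss under 80%, at 10 µM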;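 also: anti alpha tubulin signal scored within the nucleus-defined area of each cell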
KLF5 inhibitor: KLF5 expression inhibitors, primary screen, DLD-1 cells, luminescence. DLD-1 KLF5 promoter-luciferase reporter. inhibition, % at 5 µM. 290,000 compounds, 0.23% hits. AID 1700, 2009;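 active = inhibition above a per-plate limit of that plate's mean compound inhibition plus 3 SD, cut at about 60% in these data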;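 also: 0% = DMSO wells and 100% = LY294002 at 200 µM; higher means less KLF5 promoter-driven luciferase light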
BaF3 tox 2: parental Ba/F3 cell viability inhibition, counter-screen for JAK2V617F inhibitor project, murine pro-B, CellTiter-Glo luminescence; shares compounds with Ba/F3 V617F tox; cells kept alive by added IL-3; inhibition, % at 5.6 µM; 580 compounds, 31% hits;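 active = cell growth inhibition above the hit limit set in the earlier mutant JAK2 cell screen, cut at about 27% in these data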;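 also: plate controls were DMSO-treated cells for no effect and JAK Inhibitor I control wells for full effect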
JAK2V617F conf: viability loss in Ba/F3 EpoR-JAK2V617F cells, confirmation, JAK2V617F inhibitor project, cell-based, luminescence, triplicate; CellTiter-Glo luminescence; 580 compounds, 66% hits; shares compounds with Ba/F3 V617F tox; AID 1521, 2009; inhibition, % at 5.6 µM;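 active = mean inhibition above the hit cutoff derived in the earlier primary screen, cut at about 25% in these data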;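 also: 0% = DMSO-treated cells and 100% = JAK inhibitor I control wells; higher means lower luminescence from reduced cell ATP and viability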
IEC-6 cytotox cf: cytotoxic compounds in IEC-6 epithelial cells, confirmation, cytotoxicity control, cell-based, luminescence | shares compounds with IEC-6 tox | IEC-6 rat intestinal epithelial viability | inhibition, % at 5 µM | 1,900 compounds, 63% hits | AID 1907, 2009;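 also: 0% = vehicle and 100% = reference cytotoxic drug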
Starred values were filed as active, the others as inactive; i = inactive; . = not tested or not shown. Only some compounds are listed: those with a hit (about 2.1% of all), similar ones and a draw of the others. Rule as the data show it, unless noted: active = inhibition above about 22%; inactive = the rest.

SMILES	BaF3 parental	b-catenin transl	Ba/F3 V617F tox	IEC-6 tox	MT stabilizer	KLF5 inhibitor	BaF3 tox 2	JAK2V617F conf	IEC-6 cytotox cf
O=C(CSc1nnc(COc2ccc(Cl)cc2)o1)N1CCCC1	.	.	.	-3.9	.	-7.9	.	.	.
COc1cc(OC)cc(C(=O)NCCC(=O)NCCc2ccc(OC)c(OC)c2)c1	3.5	-4.0	1.6	2.9	1.1	-23.2	.	.	.
O=C(O)CN1C(=O)/C(=C/c2ccc(SCc3ccccc3)o2)SC1=S	1.1	2.2	-0.3	-28.5	5.8	3.1	.	.	.
O=C(N/N=C\CCc1ccccc1)c1ccco1	-3.0	-1.8	-2.3	6.6	2.9	-31.0	.	.	.
CCN(CC)CCOC(=O)c1ccc(NC(=O)C(C)NC(=O)C23CC4CC(CC(C4)C2)C3)cc1 (configuration not stated)	7.0	-0.7	0.8	-0.4	3.1	-12.1	.	.	.
O=C1C=CC(=O)N1CCCCCCN1C(=O)C=CC1=O	-1.2	-1.3	71.7*	24.0*	4.6	-5.2	96.3*	79.5*	2.0
N#CC1=C(N)Oc2cc3ccccc3cc2C1c1cccnc1 (configuration not stated)	24.6	-1.3	30.1*	47.3*	55.6*	0.3	30.6*	47.5*	43.8*
COc1cccc(NC(=O)c2ccc3c(c2)C(=O)N(CC2CCCO2)C3=O)c1 (configuration not stated)	.	.	.	4.2	.	-20.0	.	.	.
COc1ccc(NC(=O)c2oc3ccccc3c2NC(=O)c2ccco2)c(OC)c1	3.4	-0.4	1.1	4.5	i	1.0	.	.	.
O=C(NC(NC(=S)N1CCOCC1)C(Cl)(Cl)Cl)c1ccc(Cl)cc1 (configuration not stated)	-1.0	-4.0	30.2*	23.8*	1.8	10.8	30.6*	60.4*	30.6*
COc1ccc2c3c(cccc13)C(=O)N(O)C2=O	1.5	-2.2	30.1*	62.8*	4.8	21.7	-2.1	17.8	33.3*
CC(=O)OC[C@H]1O[C@@H](n2ncc(=O)[nH]c2=O)[C@H](OC(C)=O)[C@@H]1OC(C)=O	26.4	.	60.9*	39.3*	3.5	47.4	53.0*	75.0*	22.0*
COc1cccc(/C=N/NC(=O)c2[nH]nc3c2CCc2ccccc2-3)c1	-0.9	-3.7	29.1*	23.3*	.	27.0	43.7*	92.5*	43.4*
Cc1cc(C)nc(/N=C(\N)Nc2cccc(OCc3ccccc3)c2)n1	3.2	26.0	10.3	16.9	.	-2.3	.	.	.
CCN(C(=O)COc1ncnc2sccc12)c1ccccc1	7.2	-0.8	1.0	-5.5	2.4	-8.1	.	.	.
Cc1cccc(Nc2nc(N)nc(CCl)n2)c1C	3.5	0.1	99.6*	101.7*	.	-22.2	4.5	98.4*	1.0
COC(=O)c1scc(C)c1NC(=O)c1ccccc1F	.	.	.	1.1	.	-12.4	.	.	.
O=C(NCCCCCCNC(=O)OCCO)OCCO	5.4	0.0	83.8*	5.2	3.4	9.2	-5.1	7.1	.
Cc1ccc(Cl)cc1NC(=O)c1cc(NC(=O)C2CCCCC2C(=O)O)ccc1N1CCOCC1 (configuration not stated)	.	.	.	-1.3	.	-5.3	.	.	.
Cc1ccc(OCc2nn3c(-c4n[nH]c5c4CCC5)nnc3s2)cc1	.	-1.1	.	.	.	.	.	.	.
COc1ccc(/C=N/NC(=O)c2cccnc2)cc1COc1ccc([N+](=O)[O-])c(C)c1	17.8	82.2*	25.3*	45.2*	.	57.3	46.9*	93.2*	43.4*
